{"source": "paper PMC3667888", "about": "(Channels, 2013)", "key": {"[1]": {"target": "T1, Kv4.2 K318Q mutant channels (co-injected with KChIP1b) (Rattus norvegicus, UniProt Q63881, K318Q)", "T1 sequence (Q63881 1-630 K318Q)": "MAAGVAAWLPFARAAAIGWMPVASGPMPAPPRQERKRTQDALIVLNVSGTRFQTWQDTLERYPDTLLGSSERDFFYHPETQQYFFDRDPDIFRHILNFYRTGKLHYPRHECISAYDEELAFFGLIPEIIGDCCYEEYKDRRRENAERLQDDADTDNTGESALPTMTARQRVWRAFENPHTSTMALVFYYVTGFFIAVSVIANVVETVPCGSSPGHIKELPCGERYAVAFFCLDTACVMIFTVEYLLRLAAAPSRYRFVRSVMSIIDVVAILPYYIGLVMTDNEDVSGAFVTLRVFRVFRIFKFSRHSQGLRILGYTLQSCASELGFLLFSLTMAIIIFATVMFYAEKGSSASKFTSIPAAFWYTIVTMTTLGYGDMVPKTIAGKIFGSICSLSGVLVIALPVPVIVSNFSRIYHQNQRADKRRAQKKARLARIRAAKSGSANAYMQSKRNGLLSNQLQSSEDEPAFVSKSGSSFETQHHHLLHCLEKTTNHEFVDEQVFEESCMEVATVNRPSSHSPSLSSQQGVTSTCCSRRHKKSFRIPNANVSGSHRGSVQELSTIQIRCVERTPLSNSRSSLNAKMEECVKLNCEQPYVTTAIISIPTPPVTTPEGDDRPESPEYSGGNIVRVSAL", "experiment": "Two-electrode voltage clamp, K318Q mutant Kv4.2/KChIP1b in Xenopus oocytes", "type": "cell-based", "how_it_was_run": "(§1)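 Rat Kv4.2 (WT or QuikChange mutant) RNA co-injected equimolar with KChIP1b, 5–10 ng/oocyte, into Xenopus oocytes held 1–5 d at 17–19 °C. Two-electrode voltage clamp at room temperature in perfused Na/K methanesulfonate HEPES saline, pH 7.4–7.5, with P/−4 or P/−6 leak subtraction. Peak current at +40 mV (from −90 mV) after 10 min of 10 μM AA is expressed relative to pre-AA current. Mean ± SE, n = cells.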"}, "[2]": {"tested_on": "group of mutant Kv4.2 channels (V261F, K318Q, V261F/K318Q)", "experiment": "Two-electrode voltage clamp, grouped mutant Kv4.2 channels", "type": "cell-based, rat", "conditions": "10 µM AA", "how_it_was_run": "(§2)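 Xenopus oocytes co-expressing rat Kv4.2 (WT or mutant) with equimolar KChIP1b were recorded by two-electrode voltage clamp at room temperature. Peak conductance was calculated as G = I/(Vm − Vh), with Vh = −100 mV, and normalized to each cell's Gmax. It was plotted against step potential without and with 10 μM AA and fit to a first-order Boltzmann function to give V1/2 and slope.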"}, "[3]": {"target": "T2, Kv4.2 K318E mutant channels (co-injected with KChIP1b) (Rattus norvegicus, UniProt Q63881, K318E)", "T2 sequence (Q63881 1-630 K318E)": "T1 sequence (Q63881 1-630 K318Q) with Q318E", "experiment": "Two-electrode voltage clamp, K318E mutant Kv4.2/KChIP1b in Xenopus oocytes", "type": "cell-based", "conditions": "10 µM AA", "how_it_was_run": "as §2"}, "[4]": {"target": "T3, Kv4.2 K318R mutant channels (co-injected with KChIP1b) (Rattus norvegicus, UniProt Q63881, K318R)", "T3 sequence (Q63881 1-630 K318R)": "T1 sequence (Q63881 1-630 K318Q) with Q318R", "experiment": "Two-electrode voltage clamp, K318R mutant Kv4.2/KChIP1b in Xenopus oocytes", "type": "cell-based", "conditions": "10 µM AA, 10 min", "how_it_was_run": "as §1"}, "[5]": {"tested_on": "Kv1.2/Kv2.1 chimeric channel", "experiment": "Two-electrode voltage clamp of Kv1.2/2.1 chimera K+ currents in Xenopus oocytes", "type": "cell-based", "conditions": "10 µM AA"}}, "note": "Changes are numbered by the printed parent chain.", "data": [{"smiles": "CCCCC/C=C\\C/C=C\\C/C=C\\C/C=C\\CCCC(=O)O", "note": "[AA, arachidonic acid]", "values": [{"measurement": "V1/2 of conductance-voltage curve with AA", "setting": "[1]; 10 µM AA, K318Q", "value": "−8.6", "unit": "mV"}, {"measurement": "slope factor (k) of Boltzmann fit with AA", "setting": "[1]; 10 µM AA, K318Q", "value": 11.3}, {"measurement": "inhibition at 10 µM", "setting": "[1]; read-out: inhibition of the peak K+ current", "value": 12, "unit": "%"}, {"measurement": "average shift in V1/2 in the presence of AA for the three mutant constructs", "setting": "[2]", "value": "+5.7 mV"}, {"measurement": "V1/2 of conductance-voltage curve with AA", "setting": "[3]", "value": "−25.2", "unit": "mV"}, {"measurement": "shift in V1/2 in the presence of AA", "setting": "[3]", "value": "+5 mV"}, {"measurement": "slope factor (k) of Boltzmann fit with AA", "setting": "[3]", "value": 7.1}, {"measurement": "inhibition of peak K+ current by AA, effect of mutation", "setting": "[3]; 10 min", "value": "did not impair the inhibition of current by AA"}, {"measurement": "inhibition of peak K+ current by AA, effect of mutation", "setting": "[4]", "value": "preserved the strong inhibition by AA"}, {"measurement": "modulation of Kv1.2/2.1 K+ currents by AA", "setting": "[5]", "value": "not modulated by AA"}, {"measurement": "increase in current", "setting": "[5]; n = 8, +110 mV test potential", "value": "1.1 ± 2.1", "unit": "%"}]}]}
